Article PMC7296533 (ACS Infectious Diseases, 2020)

Experiments:
[1] = molecular target: NDM-1 (Klebsiella pneumoniae, UniProt C7C422); experiment: MBL enzyme inhibition assay, fluorescent cephalosporin substrate FC5; assay type: biochemical
[2] = molecular target: VIM-2 (Escherichia coli, UniProt Q5U7L7); experiment: MBL enzyme inhibition assay, fluorescent cephalosporin substrate FC5; assay type: biochemical
Procedure, shortened: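 VIM-2 was expressed from a donated plasmid construct and purified. Test compound was serially diluted in 50 mM HEPES pH 7.2 containing 0.01% Triton X-100 and 1 μM ZnSO4, then preincubated for 15 min at 25 °C with 100 pM enzyme. Fluorescent cephalosporin FC536 (0.5 μM) was added and fluorescence (λex 380, λem 460 nm) followed over 30–40 scans. IC50 was fitted from initial rates against concentration.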

[3] = test system: panel of carbapenem-resistant clinical isolates of Gram-negative bacteria; experiment: Single concentration synergy assay, summary over the panel; assay type: cell-based; settings: for Reduction of MIC of Meropenem, in most cases: inhibitor at 32 μg/mL, strains expressing IMP-type enzymes
Procedure, shortened: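 CLSI broth microdilution. Isolates grown overnight on blood agar at 37 °C, then in TSB at 37 °C with shaking to OD600 0.5, and diluted in Mueller-Hinton broth. Meropenem serially diluted in MHB with test compound at a fixed 32 μg/mL final. Incubated 37 °C with shaking for 16–20 h. MIC is the lowest concentration with no visible growth, as the median of triplicates.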

[4] = molecular target: IMP-28; experiment: MBL enzyme inhibition assay, fluorescent cephalosporin substrate FC5; assay type: biochemical; settings: read-out: IC50 against IMP-28; 60 pM IMP-28, 1 μM ZnSO4; mean ± SD
Procedure, shortened: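 Recombinant C-terminal His-tagged IMP-28 (pET28b construct). Serial dilutions of test compound were made in 50 mM HEPES pH 7.2 with 0.01% Triton X-100 and 1 μM ZnSO4. Enzyme (60 pM) was preincubated with compound for 15 min at 25 °C. FC536 (16 μM) was added and fluorescence (ex 380/em 460 nm) read immediately over 30–40 cycles. IC50 was curve-fitted from initial velocities versus inhibitor concentration.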

[5] = test system: E. coli RC0089 (clinical NDM-1 positive isolate); experiment: OD600 checkerboard assay with Meropenem; assay type: cell-based; settings: E. coli expressing NDM-1

Sequence of NDM-1 (C7C422 29-270, looked up, species assumed): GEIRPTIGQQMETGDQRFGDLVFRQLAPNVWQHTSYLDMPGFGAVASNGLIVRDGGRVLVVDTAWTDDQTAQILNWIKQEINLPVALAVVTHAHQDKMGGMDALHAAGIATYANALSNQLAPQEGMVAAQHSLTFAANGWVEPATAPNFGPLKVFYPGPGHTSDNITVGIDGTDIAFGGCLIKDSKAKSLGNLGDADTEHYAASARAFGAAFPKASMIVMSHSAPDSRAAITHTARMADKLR

| SMILES | IC50 [1] | Effect of zinc sulfate concentration on IC50 against NDM-1 ([1]; zinc sulfate 0.1 to 20 μM) | IC50 [2] | Reduction of MIC of Meropenem, in most cases [3] | IC50 [4] | Relationship with Meropenem in checkerboard (in words) [5] | Synergy with Meropenem against strains expressing serine-carbapenemases ([3]; KPC-2 and OXA-48) | Antibacterial activity of the inhibitor alone ([3]; highest tested concentration 256 μg/mL) |
| --- | --- | --- | --- | --- | --- | --- | --- | --- |
| O=C(O)c1cccc(C(=O)O)n1 [DPA, 2,6-Dipicolinic acid, reference compound] | 3.8 ± 0.04 µM | zinc-dependent effect | 2.9 ± 0.5 µM | ≤ 4 fold | 17 ± 1 µM | – | – | – |
| O=C(O)CN(CC(=O)O)CC(=O)O [compound 3, Nitrilotriacetic acid] | – | – | ~2.4 µM | ≤ 4 fold | 112 ± 3 µM | strong synergistic relationship | complete lack of synergy | no antibacterial activity |
